Thrombin inh: inhibitors of human thrombin. P00734. 220,000 compounds, 0.26% hits. alpha-thrombin, Boc-VPR-AMC fluorogenic substrate cleavage. inhibition, % at 5 µM;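 active means inhibition at or above 40%; inactive means inhibition below 40%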;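 further: 0% = enzyme with no compound and 100% = wells without enzyme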
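System – human alpha-thrombin protein · Reagent – Boc-VPR-AMC substrate, 15 µM final · Compound – 5 µM single dose in 0.2% DMSO · Schedule – reaction at room temperature · Technique – AMC fluorescence at 355 nm excitation and 460 nm emission · Read-out basis – % inhibition relative to enzyme controls and enzyme-free blanks · Control set – no-compound enzyme wells and no-enzyme blanks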
hK5 inh: blocks human kallikrein 5 protease activity; Q9Y337; recombinant hK5, fluorogenic AMC substrate cleavage; inhibition, % at 5 µM; 210,000 compounds, 0.59% hits; AID 873;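 active means inhibition of 40% or more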;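 further: 0% = enzyme controls without compound and 100% = no-enzyme blanks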
Wee1 degr inh: inhibitors of human Wee1 degradation; P30291; HeLa Luc-Wee1K328M stability, luciferase luminescence; 100% = proteasome inhibitor MG132 effect; reporter increase, % at 5 µM; 220,000 compounds, 1.2% hits; AID 1321;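 active means activation above the mean of all tested compounds plus 3 SD, set per screening run, cut at about 8.8% in these data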;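 further: cells exposed to compound for 20 h before luminescence read; 0% = DMSO alone and 100% = MG132 at 30 µM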
FXIa inh 1536: inhibitors of human coagulation factor XIa; 220,000 compounds, 0.14% hits; inhibition, % at 5 µM; purified FXIa, Boc-Glu-Ala-Arg-AMC fluorogenic substrate; P03951;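 active means inhibition of at least 40%; inactive means inhibition below 40%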;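 further: fluorescence of freed AMC excited at 355 nm; 0% = enzyme without compound and 100% = no enzyme blank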
FXIIa inh: factor XIIa (human) inhibition | P00748 | purified FXIIa, Boc-QGR-AMC fluorogenic substrate, 2 h | inhibition, % at 5 µM | 220,000 compounds, 0.3% hits | AID 800; in the data active means inhibition above about 40%;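 further: 0% = enzyme with no compound and 100% = blank without enzyme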
Target sequence (P00748 20-372 limits assumed): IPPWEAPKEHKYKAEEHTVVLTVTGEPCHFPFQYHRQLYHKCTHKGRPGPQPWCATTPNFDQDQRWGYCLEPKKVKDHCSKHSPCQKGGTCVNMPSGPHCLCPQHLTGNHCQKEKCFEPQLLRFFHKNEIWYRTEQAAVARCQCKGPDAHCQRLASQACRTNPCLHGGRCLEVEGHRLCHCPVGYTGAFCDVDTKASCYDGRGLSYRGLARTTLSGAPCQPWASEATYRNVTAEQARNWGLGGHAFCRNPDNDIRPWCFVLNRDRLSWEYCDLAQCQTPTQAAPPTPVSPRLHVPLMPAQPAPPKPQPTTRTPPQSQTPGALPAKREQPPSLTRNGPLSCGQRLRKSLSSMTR
Target sequence (P00748 373-615 limits assumed): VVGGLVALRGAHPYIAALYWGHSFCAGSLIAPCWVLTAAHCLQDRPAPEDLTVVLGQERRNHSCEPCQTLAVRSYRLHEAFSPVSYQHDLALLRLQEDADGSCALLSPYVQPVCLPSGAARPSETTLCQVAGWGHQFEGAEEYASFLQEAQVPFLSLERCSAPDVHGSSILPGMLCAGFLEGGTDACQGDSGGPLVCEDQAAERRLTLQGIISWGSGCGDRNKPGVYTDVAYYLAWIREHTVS
* = called active by the depositor; x = no result shown. Sampled rows, rich in hits. Any-hit rate of the full collection: about 2.2%.

SMILES	Thrombin inh	hK5 inh	Wee1 degr inh	FXIa inh 1536	FXIIa inh
Cn1c(=N)n(CC(=O)c2cccs2)c2ccccc21	14	45*	-4	-3	16
COc1ccc(N2C(=O)C(CC(=O)Nc3ccccc3)N(CCc3ccc(OC)c(OC)c3)C2=O)cc1 (stereo not given)	-4	0	1	2	8
Cc1cc(C(=O)OCC(=O)Nc2cccc(S(=O)(=O)N(C)C)c2)c2ccccc2n1	-1	-8	11*	-5	4
O=C(N/N=C/C=C/c1ccccc1)c1n[nH]c2c1CCC2	-3	-6	9.1*	-1	-1
Nc1nncn1C(=O)CCCOc1ccccc1	23	2	1	1	24
N#C/C(=C(/O)c1ccc(F)cc1)c1nc2ccccc2s1	-8	7	-4	9	12
COc1ccc(/C=N/NC(=O)CCn2cnc(-c3ccccc3)c2-c2ccccc2)cc1OC	-6	22	11*	-5	-2
COc1ccc(-c2noc(-c3ccc4c(c3)OCO4)n2)cc1	3	6	1	6	12
COc1ccc(-c2cn3cccnc3n2)cc1NC(=O)c1cc(OC)c(OC)c(OC)c1	-11	-1	9.7*	0	3
c1ccc2c(-c3cc(C4CCNCC4)[nH]n3)cccc2c1	-7	-1	1	-2	8
Cc1cc(C)c2c(CN3CCN(Cc4ccc5c(c4)OCO5)CC3)cc(=O)oc2c1C	1	4	0	-3	-9
O=C(Nc1cc([N+](=O)[O-])ccc1N1CCOCC1)c1ccco1	29	21	6	43*	16
Cc1nc(NC(=O)c2ccc([N+](=O)[O-])cc2Cl)sc1C(=O)N(C)C	-6	-13	-3	5	7
Fc1ccc(N/N=C/C=C/c2ccccc2)c(F)c1	-2	3	10*	7	15
C=CCn1c(SCC(=O)Nc2cc(C)c(Cl)cc2OC)nnc1-c1ccco1	-8	-26	0	0	-2
COc1ccc(-n2nc([N+](=O)[O-])c(=NCCC3=CCCCC3)n2O)cc1	-2	1	0	-3	4
CCC(=O)N/C(=N/c1nc(C)cc(C)n1)Nc1ccc(OC)cc1	51*	-6	3	3	4
CNC(=S)N1CCC(c2nc3ccccc3s2)CC1	-1	4	-3	-1	5
CC1C/C(=C/c2ccccn2)C(=O)/C(=C/c2ccccn2)C1 (stereo not given)	13	-4	9.9*	0	7
CC(C)[C@H](NC(=O)c1ccccc1)C(=O)OCC(=O)N1CCCc2ccccc21	-4	-18	-1	19	19
CCCOc1ccc(CNC(=S)N/N=C/c2ccc([N+](=O)[O-])cc2)cc1	0	7	0	5	13
O=C1C(c2c(O)[nH]c3ccccc23)=Nc2ccccc21	x	x	12*	x	x
Cc1c(O)ccc(-c2n[nH]c(C(=O)O)c2-c2nc3ccccc3s2)c1O	13	6	10*	25	18
Cn1cc(S(=O)(=O)Oc2ccccc2)c(=O)n(C)c1=O	-1	11	5	-1	11
CC(C)CC1NC(=O)N(Cc2cc(=O)n3ccsc3n2)C1=O (stereo not given)	1	-3	5	-5	2
SMILES	Thrombin inh	hK5 inh	Wee1 degr inh	FXIa inh 1536	FXIIa inh
O=C(OCc1ccccc1)c1cccc(-c2nnc(-c3ccccc3)o2)c1	0	-3	0	-2	-8
CC(C)(C)CC(=O)NCCc1csc(-c2ccccc2)n1	-3	-2	-3	-2	8
O=S(=O)(CCNCc1cccs1)c1ccc(Cl)cc1	-7	50*	-1	-4	-1
O=C(c1ccccc1O)N1N=C(c2ccccc2)CC1(O)C(F)(F)F (stereo not given)	0	x	3	-2	4
COc1cc(C(=O)N[C@H](C(=O)NC2CCCCCC2)C(C)C)cc(OC)c1OC	2	44*	2	8	8
O=C1CCc2ccc(NC(=O)C3CC3)cc2N1	-11	0	2	0	9
O=C(CN1C(=O)c2ccccc2C1=O)Nc1ccc(Cl)cn1	-8	-2	10*	1	19
CN(C)/C=C/C1=CC(=O)CC(C)(C)C1	-8	-3	0	-3	5
CC1(C)CN(c2ccccc2)N(C(=O)c2ccc(C#N)cc2)C1=O	19	-13	2	2	21
CC(C)c1ccc2oc(=O)cc(CN3CCN(c4ccc(F)cc4)CC3)c2c1	-16	-14	-2	-6	13
Cc1sc(NC(=O)c2ccc(Cl)s2)c(C(N)=O)c1C	-5	4	9.6*	0	8
O=C(CCCSc1nc2ccccc2[nH]1)NC1CCCCC1	-1	5	9.4*	2	14
O=C1C=C(O)c2c(O)cccc2C1=O	55*	11	x	11	18
COC(=O)Cc1c(C)nc2nc(-c3ccc(C)cc3)[nH]n2c1=O	0	6	-1	8	40*
O=C(N/N=C/C(Br)=C\c1ccccc1)c1n[nH]c2c1CCC2	2	-22	0	5	13
O=C(Cc1ccccc1[N+](=O)[O-])Nc1ccccc1C(=O)N1CCCC1	9	19	-3	31	85*
COc1ccc2[nH]c3c(NCCCN4CCCC4=O)ncnc3c2c1	0	54*	-1	1	-5
CN(C)c1ccc(C(CNC(=O)c2ccccc2F)c2c[nH]c3ccccc23)cc1 (stereo not given)	-6	0	0	11	18
CCc1ccccc1NC(=O)COc1ccc(C(=S)N2CCCC2)cc1	6	-9	-3	0	4
O=C(NCc1ccco1)c1scc2c1OCCO2	0	6	-4	14	43*
CN(c1ncc(C(F)(F)F)cc1Cl)N1C(=O)c2cccc(N)c2C1=O	-2	3	10*	2	8
CCN(CC)c1ccc2cc(S(=O)(=O)c3ccc(C)cc3)c(=O)oc2c1	1	-19	-1	8	11
O=C(O)c1ccc(COc2ccccc2Cl)cc1	1	-7	9.1*	2	5
Cc1ccc(S(=O)(=O)N(CC(=O)NCCC2=CCCCC2)Cc2ccccc2)cc1	5	-15	2	12	42*
O=C(CSc1n[nH]c(=O)[nH]c1=O)Nc1ccc2c(c1)C(=O)c1ccccc1C2=O	-3	0	2	1	2
COc1ccc(C2N3CC4(C)CN2CC(C)(C3)C4=O)cc1OC (stereo not given)	17	61*	-1	16	32
Cc1nnc(SCCn2c(N3CCN(C)CC3)nc3c2c(=O)[nH]c(=O)n3C)s1	-6	13	2	-5	8
CCOC(=O)C1(Cc2ccc(OC)cc2)CCN(C(=O)CN2CCCCC2=O)CC1	-1	x	1	1	7
O=C(Nc1ccc(Oc2ccc(NC(=O)Nc3ccccc3Cl)cc2)cc1)Nc1ccccc1Cl	-3	6	0	4	12
O=C(O)c1ccc(/C=C2\SC(=S)N(Nc3ccccc3)C2=O)cc1	19	29	-2	49*	41*

Source: PubChem BioAssay (several laboratories)
